Experimental data from ChEMBL document CHEMBL3596195, “Novel cajaninstilbene acid derivatives as antibacterial agents” (Eur J Med Chem, 2015).
In brackets after ≈: the same amount, converted by molar mass.

What was measured:
[1] = Selectivity index, ratio of IC50 for mouse RAW264.7 cells to MIC for methicillin-resistant Staphylococcus aureus ATCC510019; assay type: toxicity; conditions: read-out: Selectivity Index
Summary of the method: (§1)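 SI = IC50 in mouse RAW 264.7 macrophages divided by broth-dilution MIC. For cytotoxicity, cells in DMEM/10% FBS/2 mM L-glutamine were seeded at 10,000/well for 12 h. They were then dosed across a concentration gradient in 1% FBS medium with DMSO below 0.1% for 72 h. Read-out was MTT, absorbance 562 nm, 4 wells × at least 3 runs.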

Staphylococcus aureus [2] = test: Antibacterial activity against methicillin-resistant Staphylococcus aureus ATCC523512 assessed as bacterial growth inhibition after 24 hrs by broth dilution method; assay type: functional; conditions: ATCC523512, 24 h
[3] = test system: Staphylococcus epidermidis; test: Ratio of penicillin MIC to compound MIC for Staphylococcus epidermidis ATCC12228 after 24 hrs by broth dilution method; assay type: functional
Summary of the method: (§2)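 MICs came from broth double dilution from 256 µg/mL in 5×10^5 cells/mL culture, 37 °C, 24 h, read visually as the lowest concentration without turbidity. The ratio is the reference antibiotic's MIC over the compound's MIC.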

[4] = Selectivity index, ratio of IC50 for mouse RAW264.7 cells to MIC for methicillin-resistant Staphylococcus aureus ATCC523512; assay type: toxicity; conditions: read-out: Selectivity Index; summary of the method: as §1
Escherichia coli = test: Antibacterial activity against Escherichia coli ATCC25922 assessed as bacterial growth inhibition after 24 hrs by broth dilution method; assay type: functional; conditions: ATCC25922, 24 h
Pseudomonas aeruginosa = test: Antibacterial activity against Pseudomonas aeruginosa ATCC2785 assessed as bacterial growth inhibition after 24 hrs by broth dilution method; assay type: functional; conditions: ATCC2785, 24 h
Staphylococcus aureus [5] = test: Antibacterial activity against methicillin-resistant Staphylococcus aureus ATCC515992 assessed as bacterial growth inhibition after 24 hrs by broth dilution method; assay type: functional; conditions: ATCC515992, 24 h
Staphylococcus aureus [6] = test: Antibacterial activity against methicillin-resistant Staphylococcus aureus ATCC52056 assessed as bacterial growth inhibition after 24 hrs by broth dilution method; assay type: functional; conditions: ATCC52056, 24 h
[7] = Selectivity index, ratio of IC50 for mouse RAW264.7 cells to MIC for methicillin-resistant Staphylococcus aureus ATCC515992; assay type: toxicity; summary of the method: as §1
[8] = Selectivity index, ratio of IC50 for mouse RAW264.7 cells to MIC for methicillin-resistant Staphylococcus aureus ATCC51033; assay type: toxicity; conditions: read-out: Selectivity Index; summary of the method: as §1
Staphylococcus aureus [9] = test: Antibacterial activity against methicillin-resistant Staphylococcus aureus ATCC43300 assessed as bacterial growth inhibition after 24 hrs by broth dilution method; assay type: functional; conditions: ATCC43300, 24 h
Proteus vulgaris = test: Antibacterial activity against Proteus vulgaris ATCC49101 assessed as bacterial growth inhibition after 24 hrs by broth dilution method; assay type: functional; conditions: ATCC49101, 24 h
[10] = Selectivity index, ratio of IC50 for mouse RAW264.7 cells to MIC for methicillin-resistant Staphylococcus aureus ATCC43300; assay type: toxicity; conditions: read-out: Selectivity Index; summary of the method: as §1
[11] = test system: Staphylococcus epidermidis; test: Antibacterial activity against Staphylococcus epidermidis ATCC12228 assessed as bacterial growth inhibition after 24 hrs by broth dilution method; assay type: functional; conditions: ATCC12228, 24 h
Staphylococcus aureus [12] = test: Antibacterial activity against methicillin-resistant Staphylococcus aureus ATCC62202 assessed as bacterial growth inhibition after 24 hrs by broth dilution method; assay type: functional; conditions: ATCC62202, 24 h
Staphylococcus aureus [13] = test: Antibacterial activity against methicillin-resistant Staphylococcus aureus ATCC51033 assessed as bacterial growth inhibition after 24 hrs by broth dilution method; assay type: functional; conditions: ATCC51033, 24 h
RAW264.7 = test: Cytotoxicity against mouse RAW264.7 cells assessed as inhibition of cell viability after 72 hrs by MTT assay; assay type: cell-based; conditions: RAW264.7, 72 h
Summary of the method: (§3)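 Mouse RAW 264.7 macrophages grown in DMEM with 10% FBS, 2 mM L-glutamine and penicillin/streptomycin at 37 °C, 5% CO2. Seeded at 10,000 cells/well for 12 h. Compound diluted 1000× from DMSO stock into 1% FBS medium (DMSO under 0.1%), over a concentration gradient, 72 h exposure. MTT formazan dissolved in DMSO for 45 min, absorbance read at 562 nm. Quadruplicate wells, at least three runs (N = 12).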

[14] = Cytotoxicity against mouse RAW264.7 cells assessed as cell viability at 8 ug/ml after 72 hrs by MTT assay; assay type: cell-based; conditions: read-out: Activity; summary of the method: as §3
Staphylococcus aureus [15] = test: Antibacterial activity against methicillin-resistant Staphylococcus aureus ATCC510019 assessed as bacterial growth inhibition after 24 hrs by broth dilution method; assay type: functional; conditions: ATCC510019, 24 h
[16] = Selectivity index, ratio of IC50 for mouse RAW264.7 cells to MIC for Staphylococcus aureus ATCC25923; assay type: toxicity; conditions: read-out: Selectivity Index; summary of the method: as §1
Staphylococcus aureus [17] = test: Antibacterial activity against methicillin-resistant Staphylococcus aureus ATCC425055 assessed as bacterial growth inhibition after 24 hrs by broth dilution method; assay type: functional; conditions: ATCC425055, 24 h
Staphylococcus aureus [18] = test: Ratio of norfloxacin MIC to compound MIC for Staphylococcus aureus ATCC25923 after 24 hrs by broth dilution method; assay type: functional; summary of the method: as §2
[19] = Selectivity index, ratio of IC50 for mouse RAW264.7 cells to MIC for methicillin-resistant Staphylococcus aureus ATCC62202; assay type: toxicity; conditions: read-out: Selectivity Index; summary of the method: as §1
[20] = Selectivity index, ratio of IC50 for mouse RAW264.7 cells to MIC for methicillin-resistant Staphylococcus aureus ATCC425055; assay type: toxicity; conditions: read-out: Selectivity Index; summary of the method: as §1
[21] = Selectivity index, ratio of IC50 for mouse RAW264.7 cells to MIC for Bacillus subtilis ATCC6633; assay type: toxicity; conditions: read-out: Selectivity Index; summary of the method: as §1
[22] = Selectivity index, ratio of IC50 for mouse RAW264.7 cells to MIC for methicillin-resistant Staphylococcus aureus ATCC513045; assay type: toxicity; conditions: read-out: Selectivity Index; summary of the method: as §1
Staphylococcus aureus [23] = test: Ratio of penicillin MIC to compound MIC for Staphylococcus aureus ATCC25923 after 24 hrs by broth dilution method; assay type: functional
[24] = Selectivity index, ratio of IC50 for mouse RAW264.7 cells to MIC for methicillin-resistant Staphylococcus aureus ATCC52056; assay type: toxicity; conditions: read-out: Selectivity Index; summary of the method: as §1
Staphylococcus aureus [25] = test: Antibacterial activity against Staphylococcus aureus ATCC25923 assessed as bacterial growth inhibition after 24 hrs by broth dilution method; assay type: functional; conditions: ATCC25923, 24 h
Staphylococcus aureus [26] = test: Antibacterial activity against methicillin-resistant Staphylococcus aureus ATCC513045 assessed as bacterial growth inhibition after 24 hrs by broth dilution method; assay type: functional; conditions: ATCC513045, 24 h
Bacillus subtilis [27] = test: Antibacterial activity against Bacillus subtilis ATCC6633 assessed as bacterial growth inhibition after 24 hrs by broth dilution method; assay type: functional; conditions: ATCC6633, 24 h
[28] = Selectivity index, ratio of IC50 for mouse RAW264.7 cells to MIC for Staphylococcus epidermidis ATCC12228; assay type: toxicity; conditions: read-out: Selectivity Index; summary of the method: as §1
Bacillus subtilis [29] = test: Ratio of norfloxacin MIC to compound MIC for Bacillus subtilis ATCC6633 after 24 hrs by broth dilution method; assay type: functional

SMILES	selectivity ratio [1]	MIC (Staphylococcus aureus [2])	MIC (Escherichia coli)	MIC (Pseudomonas aeruginosa)	MIC (Staphylococcus aureus [5])	MIC (Staphylococcus aureus [6])	selectivity ratio [7]	selectivity ratio [8]	MIC (Staphylococcus aureus [9])	MIC (Proteus vulgaris)	MIC [11]	MIC (Staphylococcus aureus [12])	MIC (Staphylococcus aureus [13])	IC50 (RAW264.7)	viability at 72 h, 8 ug/ml [14]	MIC (Staphylococcus aureus [15])	selectivity ratio [16]	MIC (Staphylococcus aureus [17])	selectivity ratio [19]	Ratio (Staphylococcus aureus [23])	other results
COc1cc(/C=C/c2ccc(C(F)(F)F)cc2)c(C(=O)O)c(O)c1CC=C(C)C	12.9	0.5 µg/mL (≈ 1.23 µM)	> 128 µg/mL	> 64 µg/mL	0.5 µg/mL (≈ 1.23 µM)	4 µg/mL (≈ 9.84 µM)	51.4	12.9	2 µg/mL (≈ 4.92 µM)	> 64 µg/mL	2 µg/mL (≈ 4.92 µM)	0.5 µg/mL (≈ 1.23 µM)	1 µg/mL (≈ 2.46 µM)	25.7 µg/mL (≈ 63.3 µM)	90.6%	2 µg/mL (≈ 4.92 µM)	12.9	0.5 µg/mL (≈ 1.23 µM)	12.9	1	Ratio [3]: 64; selectivity ratio [4]: 12.9; selectivity ratio [10]: 12.9; Ratio (Staphylococcus aureus [18]): 8; selectivity ratio [20]: 12.9; selectivity ratio [21]: 12.9; selectivity ratio [22]: 12.9; selectivity ratio [24]: 6.43; MIC (Staphylococcus aureus [25]): 2 µg/mL (≈ 4.92 µM); MIC (Staphylococcus aureus [26]): 8 µg/mL (≈ 19.7 µM); MIC (Bacillus subtilis [27]): 1 µg/mL (≈ 2.46 µM); selectivity ratio [28]: 12.9
COc1cc(/C=C/c2ccc(F)cc2F)c(C(=O)O)c(O)c1CC=C(C)C	23.3	2 µg/mL (≈ 5.34 µM)	> 128 µg/mL	> 64 µg/mL	1 µg/mL (≈ 2.67 µM)	2 µg/mL (≈ 5.34 µM)	46.5	46.5	2 µg/mL (≈ 5.34 µM)	> 64 µg/mL	0.5 µg/mL (≈ 1.34 µM)	1 µg/mL (≈ 2.67 µM)	1 µg/mL (≈ 2.67 µM)	46.5 µg/mL (≈ 124 µM)	94.4%	2 µg/mL (≈ 5.34 µM)	46.5	0.5 µg/mL (≈ 1.34 µM)	46.5	64	Ratio (Bacillus subtilis [29]): 8; selectivity ratio [24]: 23.3; MIC (Staphylococcus aureus [25]): 1 µg/mL (≈ 2.67 µM); MIC (Staphylococcus aureus [26]): 2 µg/mL (≈ 5.34 µM); MIC (Bacillus subtilis [27]): 2 µg/mL (≈ 5.34 µM)
